# A selection: hits, their analogues and other compounds. The true share with any hit is near 3.9%.
# TAAR1 ag: agonists of human TAAR1; CHO RD-HGA16 TAAR1, Fluo-8 calcium fluorescence; vehicle wells 0%, saturating PEA agonist 100%; actives 0.99% (n = 360,000); activation, % at 3 µM;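 active means activation above the mean activation of all test compounds in the run plus 3 SD, cut at about 38% in these data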
# Target sequence (Q96RJ0 whole entry, looked up): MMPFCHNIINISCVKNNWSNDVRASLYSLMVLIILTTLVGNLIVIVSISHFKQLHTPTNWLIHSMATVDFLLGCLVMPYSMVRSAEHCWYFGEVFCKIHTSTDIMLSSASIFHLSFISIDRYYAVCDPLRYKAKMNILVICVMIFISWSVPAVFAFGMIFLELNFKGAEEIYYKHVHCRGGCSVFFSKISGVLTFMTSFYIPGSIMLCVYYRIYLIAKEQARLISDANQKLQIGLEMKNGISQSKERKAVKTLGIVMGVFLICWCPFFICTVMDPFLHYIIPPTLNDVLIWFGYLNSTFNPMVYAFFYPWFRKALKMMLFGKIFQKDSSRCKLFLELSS
#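 Assay system – CHO-derived RD-HGA16 cells with stable Gα16 and human TAAR1 · Compound dosing – one-point dosing at 3 µM (nominal) · Incubation – 17-24 h seeding, 75 min 37 °C dye, 30 min RT · Measured by – kinetic Fluo-8 calcium fluorescence · Control set – DMSO vehicle as 0%, PEA at EC100 as 100% · Repeats – single well for each compound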
# TAAR1 antag: antagonists of human TAAR1; CHO RD-HGA16 TAAR1, Fluo-8 calcium fluorescence, antagonist; inhibition, % at 3 µM; actives 1.5% (n = 360,000);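 active means inhibition above a per-plate cutoff, the mean inhibition of test compounds on that plate plus 3 SD, cut at about 49% in these data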;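 further: 0% = DMSO plus EC80 beta-PEA response and 100% = DMSO alone without agonist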
#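 Assay system: RD-HGA16 CHO cells with stable hTAAR1 and Gα16 / Reagent: EC80 β-phenethylamine stimulus / Doses: 3 µM, single point / Timing: dye loading 75 min at 37 °C, then 30 min room temperature / Measured by: Fluo-8 intracellular calcium dye fluorescence, real-time kinetic reads / Controls: vehicle wells and EC80 agonist wells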
# CHO parental Ca: counter-screen: ATP calcium response change in parental CHO cells. parental CHO-K1, ATP-induced calcium, Fluo-8 fluorescence. inhibition, % at 5.6 µM. actives 0.63% (n = 330,000);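 active means inhibition above that plate's mean sample inhibition plus 3 SD, cut at about 26% in these data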;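 further: 0% = ATP-challenged DMSO wells and 100% = DMSO wells without ATP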
#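 Assay system: untransfected parental CHO cell line. Also added: ATP agonist challenge. Dosing: one dose, 5.6 µM nominal. Measured by: Fluo-8 fluorescence. Read-out: % inhibition. Benchmarks: ATP wells versus no-ATP DMSO wells. Repeats: no replicates.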
# OX1R antag-1: blocks the human orexin 1 receptor; CHO/OX1R cells, Fluo-8 calcium fluorescence, orexin A; inhibition, % at 5 µM; actives 0.43% (n = 330,000);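 active means inhibition above its plate's threshold, mean inhibition of all tested compounds on the plate plus 3 SD, cut at about 37% in these data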;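 further: 0% = orexin A challenge wells and 100% = SB-334867-A antagonist wells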
# OX1R antag-2: blocks the human orexin 1 receptor; O43613; OX1R-expressing cells, FRET antagonist read-out; inhibition, % at 6.6 µM; actives 1.8% (n = 330,000); in the data active means inhibition mostly above about 38%, no sharp cut-off; inactive means mostly below about 40%;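 further: 0% = agonist challenge alone and 100% = reference antagonist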
# Numbers without * were called inactive; . = no result given.
SMILES,TAAR1 ag,TAAR1 antag,CHO parental Ca,OX1R antag-1,OX1R antag-2
O=C(Oc1ccc(Cl)c2cccnc12)N1CCOCC1,0,-20,-22,-7,13
COC(=O)Cc1nnn2c1[C@H](C)[C@H](c1ccccc1Br)OC[C@H](C)C2,-2,-4,.,.,.
COc1ccc(CCNC(=O)COC(=O)c2cc(S(=O)(=O)N3CCOCC3)ccc2C)cc1OC,1,15,-8,-5,9
COc1cccc(NC(=O)Nc2nc(SC(C)(C)C)ns2)c1,19,59*,74*,75*,36
Cc1ccc(S(=O)(=O)N2Cc3ccccc3CC2C(=O)Nc2ccc3c(c2)OCO3)cc1 (centres undefined),3,16,-12,-14,20
CCc1ccc(N2C(=O)CN(Cc3cc(OC)c(OC)c(OC)c3)C2=S)cc1,8,-8,-13,-29,17
Cc1cccc(C)c1-n1nnnc1C1c2ccccc2C(=O)N1C1CC1 (centres undefined),7,-12,.,.,.
O=C(NC(=S)N1CCN(c2ccc([N+](=O)[O-])cc2)CC1)c1ccc(F)cc1,4,6,-13,-35,56*
Cc1[nH]n(-c2ccccc2)c(=O)c1/C=N/NC(=O)c1ccc(O)cc1O,.,.,-11,-21,37*
CCN(Cc1ccccc1)S(=O)(=O)c1ccccc1Br,-1,-4,-15,-10,29
O=[N+]([O-])c1ccc(C2=NN(c3ccccc3)C(c3ccco3)C2)cc1 (centres undefined),89*,61*,.,.,.
C=CCOCCN(C)C1=NS(=O)(=O)c2cc([N+](=O)[O-])ccc21,1,13,-3,-5,72*
Cc1ccc(S(=O)(=O)N2Cc3ccccc3CC2C(=O)NC(C)(C)C)cc1 (centres undefined),-1,-5,-26,-19,27*
Cc1nc2c(ccc3nc(NC(=O)c4ccc5c(c4)OCCO5)sc32)s1,3,-10,-19,20,64*
CSc1ncccc1C(=O)Nc1cccc(S(=O)(=O)N(C)c2ccccc2)c1,11,35,-23,26,24
Cc1csc2nc(CSc3nncn3-c3ccccc3)c(Br)n12,4,-5,-15,-8,14
CC(=O)OCCCNc1cc(SCc2ccco2)c2nonc2c1[N+](=O)[O-],-1,7,-19,-25,73*
c1cnc2ncc3sccc3c2c1,6,7,46*,-3,8
Cc1cc(=O)[nH]c(SCCOc2ccc(OC(C)C)cc2)n1,10,2,-8,-20,2
C[C@@H]1CN(c2ccc(N3CCN(C(=O)OC(C)(C)C)C[C@@H]3C)cc2C#N)C[C@H](C)O1,2,-29,.,.,.
Cn1cc(-c2ccc3c(c2)OCO3)c2ccccc21,2,-14,.,.,.
Cc1c(C(=O)N(C)C(C)c2ccccn2)oc2c(F)cccc12 (centres undefined),-2,-27,-6,-18,14
CO/N=C/c1ccc(N2CCN(C(=O)c3cccc(C(F)(F)F)c3)CC2)c([N+](=O)[O-])c1,22,54*,12,6,15
O=[N+]([O-])c1cc(S(=O)(=O)N2CCCC2)ccc1NCCCN1CCOCC1,6,-33,-10,-18,51*
Cc1ccccc1S(=O)(=O)Cc1ccc(C(=O)N2CC(C)CC(C)C2)o1 (centres undefined),42*,-15,-11,-36,13
SMILES,TAAR1 ag,TAAR1 antag,CHO parental Ca,OX1R antag-1,OX1R antag-2
Clc1ccc(N=c2ssnc2Cl)cc1,46*,18,10,23,41
O=C(Cc1cccs1)N1CCN=C1SCc1cccc(F)c1,-2,5,-15,-15,11
CC(C)N1C(=O)S/C(=C/c2ccc(Sc3nc4ccccc4[nH]3)o2)C1=O,13,32,71*,56*,54
O=C(NCCc1ccccc1)C1Cc2c(-c3ccc(Cl)cc3)ccnc2O1 (centres undefined),1,-15,.,.,.
COC(=O)c1ccc(NC(=O)c2cc(-c3ccccn3)nc3ccccc23)cc1,1,-23,0,-12,0
Nc1nn(-c2ccccc2)c(N)c1N=Nc1cccc(F)c1,1,-12,-7,-18,24
COc1cccc(N2CCN(CC(=O)Nc3ccccc3C(=O)NCCc3ccccc3)CC2)c1,30,53*,-27,0,4
OC(c1cc(Cl)cc(Cl)c1)c1ncc(-c2cccc(F)c2)[nH]1 (centres undefined),31,15,.,.,.
O=C(CN1CCN(S(=O)(=O)c2ccccc2)CC1)Nc1ccc2c(c1)CCC2,0,-5,10,-8,5
Cc1c(O)ccc(C(=O)COc2ccccc2F)c1O,22,32,5,7,37*
CC(=O)Nc1c([N+](=O)[O-])cc(C)c(Cl)c1[N+](=O)[O-],9,-13,-3,-10,23
Cc1c(NC(=O)/C=C/c2cn(-c3ccccc3)nc2-c2ccccc2)c(=O)n(-c2ccccc2)n1C,12,52*,-29,-14,22
Cc1sc2cc3c(c(C(=O)c4ccccc4)[n+]2c1C)-c1cccc2cccc-3c12,1,-5,2,0,20
Cc1ccc(Cl)cc1-c1cc(C(=O)NCc2cc(C(F)(F)F)cc(C(F)(F)F)c2)[nH]n1,3,20,.,.,.
Cc1ccc(Cl)cc1N1CCN(C(=O)C2CCN(S(=O)(=O)c3c(C)nn(C)c3C)CC2)CC1,36,77*,35*,25,12
O=C1CN(c2nc(-c3cccnc3)nc3sc4c(c23)CCCC4)CCN1,10,22,-6,-32,47
c1ccc(-n2nnnc2-c2cnc(-c3ccncc3)nc2-c2cccs2)cc1,-2,7,-11,21,46*
COCc1[nH]nc2c1C(c1ccc(C)cc1)N(Cc1ccccc1)C2=O (centres undefined),0,-10,.,.,.
CCN1/C(=C/c2ccc3cc(C)ccc3[n+]2CC)Sc2ccccc21,26,56*,89*,86*,103*
O=[N+]([O-])c1cnccc1Nc1cccc(F)c1,0,5,-6,-8,75*
CCc1ccc(NC(=O)C2(c3ccccc3)CC2(Cl)Cl)cc1 (centres undefined),55*,47,14,52*,13
Cc1cc(NC(=O)c2cccnc2Cl)ccc1NC(=O)c1cc2ccccc2o1,40*,24,-17,-22,2
COc1ccc(COc2cc(-c3cccc(OC)c3)nc3ccc(NC(=O)c4ccccc4)cc23)cc1,8,53*,-5,-19,28
O=C(Nc1ccccc1C(=O)NCc1ccccc1)c1ccccc1Br,5,35,-27,-11,2
CCNC(=S)NNC(=O)c1ccc(OC(F)F)cc1,4,8,2,-2,3
CC(C)COC(=O)NCCOC(=O)Nc1cccc(Cl)c1,6,23,57*,1,37
